Hits are enriched below; roughly 1.5% of the tested compounds scored in any of these assays.
EBI2 block: blocks human EBI2 receptor beta-arrestin signaling; inhibition, % at 5 µM; EBI2 beta-arrestin recruitment, luminescence, 7a,25-OHC stimulated; 0.81% of 360,000 active; AID 651636; P32249; in the data active = inhibition above about 38%;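 also: enzyme fragment complementation signal reports receptor beta-arrestin coupling in cells; 0% = agonist plus DMSO wells and 100% = wells without agonist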
APJ ag: activates the human apelin receptor APJ. P35414. CHO-K1 APJ PathHunter beta-arrestin, luminescence; 0% DMSO wells, 100% apelin. activation, % at 20 µM. 0.11% of 330,000 active. AID 2520;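 active = activation more than six SD over the plate average, tested at 20 µM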;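 also: 0% = DMSO alone and 100% = apelin-13 at 10 nM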
Target sequence (P35414 whole entry, looked up): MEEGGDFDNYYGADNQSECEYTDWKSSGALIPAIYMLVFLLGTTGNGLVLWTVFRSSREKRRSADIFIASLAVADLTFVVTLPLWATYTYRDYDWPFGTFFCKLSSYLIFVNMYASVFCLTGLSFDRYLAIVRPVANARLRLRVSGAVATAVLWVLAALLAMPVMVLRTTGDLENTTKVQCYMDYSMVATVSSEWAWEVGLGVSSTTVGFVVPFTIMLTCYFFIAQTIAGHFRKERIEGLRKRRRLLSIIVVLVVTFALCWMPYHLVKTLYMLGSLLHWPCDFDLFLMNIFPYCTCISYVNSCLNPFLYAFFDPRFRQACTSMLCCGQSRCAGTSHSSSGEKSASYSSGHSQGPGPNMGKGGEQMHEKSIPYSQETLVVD
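Test system: CHO-K1 APJ beta-arrestin complementation cell line. Amount: cell density 1000 per well. Controls: DMSO negative, 10 nM Apelin-13 positive. Signal: luminescent beta-gal fragment complementation, chemiluminescent substrate. Read-out basis: agonist-driven arrestin binding to APJ. Timing: compound stimulation 90 min at 25 °C, detection 60 min.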
CCR6 antag: antagonists of human CCR6 receptor; P51684; CHO-K1 CCR6 PathHunter beta-arrestin, luminescence, CCL20-stimulated; inhibition, % at 20 µM; 0.49% of 340,000 active; AID 493098;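 active = compounds whose inhibition of the agonist-driven luminescence signal at 20 µM reaches about 50%, limit read from the data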;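 also: cells stimulated with CCL20 at 14 nM final; plate controls were DMSO with CCL20 for no effect and DMSO without agonist for full effect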
CXCR6 block: blocks human CXCR6 beta-arrestin recruitment. 0.36% of 360,000 active. inhibition, % at 20 µM. CHO-K1 PathHunter CXCR6 beta-arrestin, luminescence; in the data active = inhibition above about 34%, passing the limit was not always enough;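 also: antagonist mode with CXCL16 agonist at 10 nM final; 0% = 10 nM CXCL16 with DMSO and 100% = unstimulated wells without agonist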
APJ antagonist: antagonists of human APJ apelin receptor | 0.32% of 330,000 active | P35414 | CHO-K1 APJ beta-arrestin complementation, luminescence | inhibition, % at 20 µM;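 active = inhibition above about 40% at 20 µM, limit read from the data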;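 also: cells challenged with 10 nM apelin-13 agonist together with compound; plate controls were apelin-13 plus DMSO wells for no effect and DMSO wells lacking apelin-13 for full effect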
EBI2 antag conf: confirmation of human EBI2 receptor antagonists; shares compounds with EBI2 block; 29% of 2,400 active; inhibition, % at 5 µM; AID 651997; EBI2 beta-arrestin luminescence, 7a,25-OHC antagonism;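 active = inhibition of at least 50%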
EBI2 agonist: EBI2 agonism counter-screen; activation, % at 5 µM; shares compounds with EBI2 block; EBI2-expressing cells, agonist mode, luminescence, 60 min; 0% vehicle, 100% 7α,25-dihydroxycholesterol control; 2,400 tested, under 10 active; AID 652000;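 active = activation of at least 50%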
bGal cs: counter-screen for EBI2 antagonists: E. coli beta-galactosidase inhibition. shares compounds with EBI2 block. purified beta-galactosidase, luminescent Galacton Star, 15 min. inhibition, % at 5 µM. 1% of 2,400 active. AID 652176;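 active = replicate-average signal at least 3 plate SD below neutral wells, shown as high inhibition, flagging enzyme-inhibiting false positives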;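 also: 0% = DMSO wells with enzyme and 100% = wells lacking enzyme; higher means stronger loss of beta-gal luminescence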
An asterisk follows results filed as active; . = no result shown.

SMILES	EBI2 block	APJ ag	CCR6 antag	CXCR6 block	APJ antagonist	EBI2 antag conf	EBI2 agonist	bGal cs
Cc1ccc(C(=O)NNC(=O)CSc2nnc(-c3ccncc3)n2C)cc1	-24	1	0	5	5	.	.	.
O=C(c1ccc(Cl)nc1)c1cccs1	.	-1	3	.	-23	.	.	.
CCOc1ccc(-c2nc(N)ncc2-c2ccc(Cl)cc2)c(O)c1	59*	-4	-11	-2	15	26	1	-9
Cc1ccc(C)c(CN2CCC(CNC(=O)Nc3ccc(Cl)cc3)CC2)c1	21	-2	7	-11	0	.	.	.
O=C(Nc1cccc(Cl)c1)c1csc(COCCO)n1	2	.	.	-2	.	.	.	.
Cc1ccc(C(C)C)c(OCc2ccc(C(=O)N/N=C/c3ccc(C(=O)O)cc3)cc2)c1	40*	-2	8	-3	-5	8	0	8
Cc1ccc(N(C)C(=O)N2CCN(S(=O)(=O)c3ccc(C)cc3)CC2)cc1	33	1	3	-1	8	.	.	.
COc1ccc([C@H]2CC(=O)C=C(c3ccc(SC)cc3)C2)cc1OC	28	-3	20	10	-13	.	.	.
COc1ccc(C(=O)N2CCC(C(=O)c3ccc(F)cc3)CC2)cc1	59*	-6	-1	2	17	29	0	-8
Nc1ccc(N(CCO)CCO)cc1	-7	3	-10	-11	-16	.	.	.
O=C(c1cc2c(ccc3ccccc32)o1)N1CCCCC1	51*	-5	8	-3	2	27	0	6
NS(=O)(=O)c1cccc(Nc2nc3ccccc3nc2NS(=O)(=O)c2ccc(Cl)cc2)c1	63*	-5	-4	2	-3	53*	-1	6
Cc1c(C)n(C)c2ccc(C(=O)N3CCN(c4ccccc4)CC3)cc12	31	6	-6	-9	-19	.	.	.
O=C(/C=C/c1cccc(Cl)c1)N1CCC(Cc2ccccc2)CC1	70*	-2	20	-6	-2	51*	0	-21
CCOC(=O)C1=C(O)/C(=C/c2cc(OC)c(OC)c(OC)c2)SC1=Nc1ccc(OC)cc1	62*	1	-14	0	13	55*	-2	-12
Cc1cc(Cl)ccc1NNC(=O)c1c(C)noc1C	-10	-2	-9	-11	-14	.	.	.
COc1ccc2oc(C(=O)N3CCN(S(=O)(=O)c4c(C)c(C)cc(C)c4C)CC3)c(C)c2c1	80*	.	12	17	.	53*	1	-17
COc1cc(Br)cc2cc(C(=O)N3CCOCC3)c(=O)oc12	-6	-1	6	-6	2	.	.	.
O=C(c1ccc(F)cc1)N1CCN(c2ccc([N+](=O)[O-])cc2-n2cccc2)CC1	55*	-2	23	11	7	26	0	5
Cc1ccc(NC(=O)c2ccc(NS(=O)(=O)c3c(C)noc3C)cc2)cc1C	48*	2	13	-3	8	12	3	-12
O=C(c1[nH]c(C(F)(F)F)nc1-c1ccccc1)N1CCN(c2ncc(C(F)(F)F)cc2Cl)CC1	-4	.	.	4	.	.	.	.
CCOC(=O)C1CCN(C(=O)/C=C/c2ccccc2OC)CC1	22	-2	7	-4	2	.	.	.
CC(C)C(NC(=O)c1ccc(F)cc1)C(=O)N1CCN(c2ccccn2)CC1 (stereo unspecified)	-4	-1	-5	-1	-3	.	.	.
Cc1ccc(S(=O)(=O)N(C)c2ccc(OC(=O)c3cccs3)cc2)cc1	11	-1	6	10	11	.	.	.
COc1ccc(OC)c2sc(N3CCN(C(=O)c4ccc5ncsc5c4)CC3)nc12	54*	0	-7	-19	-7	17	-1	-7
SMILES	EBI2 block	APJ ag	CCR6 antag	CXCR6 block	APJ antagonist	EBI2 antag conf	EBI2 agonist	bGal cs
COc1ccccc1C(=O)N1CCN(C(=O)[C@H]2O[C@@H](n3ccc(=O)[nH]c3=O)[C@H](O)[C@@H]2O)CC1	-3	.	.	-7	.	.	.	.
COc1ccccc1-c1cc(C(=O)N2CCN(S(=O)(=O)c3ccc(C)cc3)CC2)[nH]n1	62*	1	7	1	-13	41	3	-20
COc1ccc2cc(C(=O)N3CCN(Cc4ccc5c(c4)OCO5)CC3)[nH]c2c1	86*	-1	14	-9	-17	59*	0	6
O=C(c1cccc(C(=O)N2CCC(O)(c3ccccc3)CC2)c1)N1CCC(O)(c2ccccc2)CC1	-9	-3	1	-2	-10	.	.	.
CCOC(=O)C1CCN(C(=O)COc2ccc(Br)cc2Br)CC1	44*	-4	7	-6	3	15	1	7
CC(C)C1CCN(C(=O)C2CCC(=O)N(CCc3ccc(Cl)cc3)C2)CC1 (stereo unspecified)	79*	-2	5	-9	-3	50*	0	12
COc1ccc(/C=N/NC(=O)CNC(=O)/C=C/c2ccccc2OC)cc1	77*	-3	-5	-1	0	57*	0	-17
Cc1cccc(C)c1NC(=O)C(c1ccncc1)n1c(=O)c(-c2cc3ccccc3[nH]2)nc2ccccc21 (stereo unspecified)	-13	.	.	.	.	.	.	.
O=C1CCN(Cc2ccccc2)C=C1c1ccc2ccccc2c1	90*	-2	15	0	-5	65*	0	-13
Cc1ccc(/C=N/NC(=O)CN2CCN(S(=O)(=O)c3ccc(Br)cc3)CC2)s1	69*	-3	3	-2	-6	52*	0	5
Cc1cc(C(=O)N2CCN(Cc3ccc4c(c3)OCO4)CC2)on1	-9	-5	-1	1	-5	.	.	.
O=C(COc1ccc2ccccc2c1)N1CCN(c2ccccc2)CC1	50*	-4	14	13	7	40	-1	-18
CNC(=S)N1N=C(c2ccc(Br)cc2)CC1c1ccc(OC)cc1 (stereo unspecified)	88*	-3	3	10	5	87*	-1	-21
O=C(c1cc2ccccc2o1)N1CCN(S(=O)(=O)c2ccc(F)c(F)c2F)CC1	89*	-3	1	8	-9	71*	1	3
Brc1cccc(Nc2nc(-c3cccnc3)cs2)c1	42*	-2	-7	-12	-23	45	2	2
CN(C)c1ccc(N2C(=NC(=O)CCC3CCCC3)SC3CS(=O)(=O)CC32)cc1 (stereo unspecified)	10	4	7	-2	-15	.	.	.
O=C(C[n+]1ccccc1)N/N=C/c1cc(Br)cc(Br)c1O	10	-4	21	7	9	.	.	.
O=C(CCNS(=O)(=O)c1ccc(Br)cc1)NC1CCC(O)CC1 (stereo unspecified)	-4	-1	0	3	-33	.	.	.
